Source: ChEMBL document CHEMBL1131011, “Pharmacophores incorporating numerous excluded volumes defined by X-ray crystallographic structure in three-dimensional database searching: application to the thyroid hormone receptor” (J Med Chem, 1998)

What was measured:
[1] = target: T1, Thyroid hormone receptor alpha (Homo sapiens, UniProt P10827); experiment: Inhibitory activity expressed as concentration required to inhibit the binding of [125I]T3 to human thyroid hormone-alpha; NA =Inactive
T1 sequence (P10827 whole entry): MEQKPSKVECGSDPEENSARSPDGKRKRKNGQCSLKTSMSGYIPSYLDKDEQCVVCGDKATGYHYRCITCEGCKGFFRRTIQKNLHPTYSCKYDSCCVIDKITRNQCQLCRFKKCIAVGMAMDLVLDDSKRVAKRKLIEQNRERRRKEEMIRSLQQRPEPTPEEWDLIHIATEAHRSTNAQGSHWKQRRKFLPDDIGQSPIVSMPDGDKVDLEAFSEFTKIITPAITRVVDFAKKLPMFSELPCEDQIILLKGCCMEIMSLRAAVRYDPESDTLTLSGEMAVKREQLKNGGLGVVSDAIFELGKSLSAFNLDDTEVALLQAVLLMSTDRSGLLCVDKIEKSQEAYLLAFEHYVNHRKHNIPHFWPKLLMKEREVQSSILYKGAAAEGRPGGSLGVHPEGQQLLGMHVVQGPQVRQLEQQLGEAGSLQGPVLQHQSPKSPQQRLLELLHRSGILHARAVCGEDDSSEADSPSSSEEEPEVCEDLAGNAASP
In short: (§1)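 hTHR from nuclear extracts of baculovirus-infected sf-9 cells, 20 pM final, with [125I]T3 at 200 pM final. Compounds serially diluted in DMSO. Buffer: 400 mM KCl, K phosphate, 1 mM MgCl2, 0.5 mM EDTA, 8.7% glycerol, 6 mM monothioglycerol, 0.5% reticulocyte lysate; 18–20 h, 4 °C. Bound and free separated on Sephadex G-25, gamma-counted. IC50 from competition curve, second of two titrations.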

[2] = target: T1, Thyroid hormone receptor alpha; experiment: Inhibitory activity expressed as concentration required to inhibit the binding of [125I]T3 to human thyroid hormone-alpha; in short: as §1

For N=C(c1ccc(Cl)cc1)N(N)S(=O)(=O)c1cc(Cl)c(Oc2ccc([N+](=O)[O-])cc2Cl)c(Cl)c1, the IC50 [1] was “Not Active”.

With N=C(c1cccnc1)N(N)S(=O)(=O)c1cc(Cl)c(Oc2ccc([N+](=O)[O-])cc2Cl)c(Cl)c1 the IC50 [1] was “Not Active”.

With O=C(Nc1ccc(Cc2ccc(NC(=O)c3cccc([N+](=O)[O-])c3)cc2)cc1)c1cccc([N+](=O)[O-])c1 the IC50 [2] was 18.1 µM.

For [NH-]C(c1cc(Cl)cc(Cl)c1)=[N+](N)S(=O)(=O)c1cc(Cl)c(Oc2ccc([N+](=O)[O-])cc2Cl)c(Cl)c1, the IC50 [2] was 0.93 µM.

Compound N=C(c1ccccn1)N(N)S(=O)(=O)c1cc(Cl)c(Oc2ccc([N+](=O)[O-])cc2Cl)c(Cl)c1 has an IC50 [2] of 39 µM.

For N=C(c1ccc(Cl)cc1)N(N)S(=O)(=O)c1cc(Cl)c(Oc2ccc([N+](=O)[O-])cc2)c(Cl)c1, the IC50 [1] was “Not Active”.

With Cn1c(Cc2nn(C)c(=O)c3ccccc23)ccc1SCC(=O)c1ccc(Cl)cc1Cl the IC50 [2] was 69 µM.

For Cn1c(Cc2nn(C)c(=O)c3ccccc23)ccc1SCc1ccc(Cl)cc1Cl, the IC50 [1] was “Not Active”.

Work on N=C(CCl)N(N)S(=O)(=O)c1cc(Cl)c(Oc2ccc([N+](=O)[O-])cc2Cl)c(Cl)c1 yielded an IC50 [2] of 1.8 µM.
